Assay type in all cases: functional
Test [1] concerns Trichoderma hamatum. Nature of the test: Antifungal activity against Trichoderma hamatum assessed as radial growth at 5% after 48 hrs by poison food technique of Flack. The essentials:
(§1)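 Poisoned-food method: acetone stock mixed into molten sterilized potato dextrose agar to final 0.5, 1, 3, 5 or 7%, poured into 90 mm plates. Plates were inoculated with a 9 mm mycelial disc from a 4-day-old pure culture and incubated at 25 ± 1 °C. Colony diameter (mm) was read every 24 h; mean of three replicates.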

In test [2] the test system is Trichoderma hamatum. The experiment in a line: Antifungal activity against Trichoderma hamatum assessed as radial growth at 5% after 24 hrs by poison food technique of Flack relative to control. An outline of the steps:
(§2)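 Acetone stock added to molten sterilized PDA to final 0.5–7%, plated in 90 mm dishes with compound-free plates as control. Each plate was inoculated with a 9 mm disc from a 4-day-old culture, incubated at 25 ± 1 °C, and colony diameter measured at 24 h intervals. % inhibition = (control − treatment)/control × 100; three replicates averaged.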

Test [3] has as its system Trichoderma koningii. Nature of the test: Growth promotion of Trichoderma koningii assessed as radial growth at 0.5% after 24 hrs by poison food technique of Flack relative to control.
Test [4] deals with Aspergillus niger. The experiment in a line: Growth promotion of Aspergillus niger assessed as radial growth at 1% after 48 hrs by poison food technique of Flack relative to control. The essentials:
(§3)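 Growth increase in poisoned PDA plates (acetone stock, final 0.5 or 1%) against untreated control plates. Inoculum was a 9 mm mycelial disc from a 4-day-old culture, incubated at 25 ± 1 °C, with colony diameter read every 24 h. Where treated growth exceeded control, percentage increase over control was recorded; average of three replicates.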

Test [5] has as its system Trichoderma hamatum. Nature of the test: Antifungal activity against Trichoderma hamatum assessed as radial growth at 5% after 24 hrs by poison food technique of Flack. An outline of the steps: as §1
In test [6] the test system is Aspergillus niger. The experiment in a line: Antifungal activity against Aspergillus niger assessed as radial growth at 7% after 72 hrs by poison food technique of Flack relative to control.
The subject of test [7] is Trichoderma koningii. The experiment in a line: Growth promotion of Trichoderma koningii assessed as radial growth at 0.5% after 48 hrs by poison food technique of Flack relative to control.
Test [8] has as its system Aspergillus niger. Nature of the test: Antifungal activity against Aspergillus niger assessed as radial growth at 0.5% after 24 hrs by poison food technique of Flack relative to control.
In test [9] the test system is Trichoderma koningii. The experiment in a line: Antifungal activity against Trichoderma koningii assessed as radial growth at 7% after 24 hrs by poison food technique of Flack. An outline of the steps:
as §1

Test [10] relates to Aspergillus niger. Nature of the test: Growth promotion of Aspergillus niger assessed as radial growth at 1% after 72 hrs by poison food technique of Flack relative to control. The essentials:
as §3

For test [11], the system named is Aspergillus niger. The experiment in a line: Growth promotion of Aspergillus niger assessed as radial growth at 0.5% after 72 hrs by poison food technique of Flack relative to control. An outline of the steps:
as §3

For test [12], the system named is Aspergillus niger. The experiment in a line: Growth promotion of Aspergillus niger assessed as radial growth at 0.5% after 48 hrs by poison food technique of Flack relative to control. An outline of the steps:
as §3

Test [13] deals with Trichoderma hamatum. Nature of the test: Growth promotion of Trichoderma hamatum assessed as radial growth at 0.5% after 72 hrs by poison food technique of Flack relative to control.
Test [14] deals with Aspergillus niger. Nature of the test: Growth promotion of Aspergillus niger assessed as radial growth at 0.5% after 24 hrs by poison food technique of Flack relative to control. An outline of the steps: as §3
Test [15] has as its system Trichoderma koningii. The experiment in a line: Growth promotion of Trichoderma koningii assessed as radial growth at 0.5% after 72 hrs by poison food technique of Flack relative to control.
Test [16] concerns Trichoderma koningii. Nature of the test: Antifungal activity against Trichoderma koningii assessed as radial growth at 1% after 24 hrs by poison food technique of Flack relative to control. An outline of the steps: as §2
The test system of test [17] is Trichoderma hamatum. Nature of the test: Antifungal activity against Trichoderma hamatum assessed as radial growth at 7% after 48 hrs by poison food technique of Flack. The essentials:
as §1

Test [18] deals with Trichoderma koningii. Nature of the test: Antifungal activity against Trichoderma koningii assessed as radial growth at 5% after 24 hrs by poison food technique of Flack. The essentials: as §1
Test [19] concerns Trichoderma koningii. The experiment in a line: Growth promotion of Trichoderma koningii assessed as radial growth at 1% after 48 hrs by poison food technique of Flack relative to control.
Test [20] deals with Trichoderma koningii. Nature of the test: Antifungal activity against Trichoderma koningii.
Test [21] has as its system Aspergillus niger. Nature of the test: Antifungal activity against Aspergillus niger assessed as radial growth at 7% after 24 hrs by poison food technique of Flack. An outline of the steps: (§4)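 Poisoned-food assay on potato dextrose agar. Compound stock in acetone was added to molten sterilized PDA to a final 0.5, 1, 3, 5 or 7%, then 20 mL was poured per 90 mm plate. Each plate was inoculated with a 9 mm mycelial disc from a 4-day-old pure culture and incubated at 25 ± 1 °C. Colony diameter (mm) was read every 24 h; mean of three replicates.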

The test system of test [22] is Aspergillus niger. Nature of the test: Antifungal activity against Aspergillus niger assessed as radial growth at 7% after 72 hrs by poison food technique of Flack. The essentials:
as §4

The test system of test [23] is Aspergillus niger. The experiment in a line: Antifungal activity against Aspergillus niger assessed as radial growth at 5% after 24 hrs by poison food technique of Flack. An outline of the steps:
as §4

For test [24], the system named is Aspergillus niger. Nature of the test: Antifungal activity against Aspergillus niger assessed as radial growth at 7% after 48 hrs by poison food technique of Flack. An outline of the steps: as §4
Test [25] has as its system Trichoderma koningii. Nature of the test: Growth promotion of Trichoderma koningii assessed as radial growth at 1% after 72 hrs by poison food technique of Flack relative to control.
The test system of test [26] is Aspergillus niger. Nature of the test: Antifungal activity against Aspergillus niger assessed as radial growth at 5% after 48 hrs by poison food technique of Flack. An outline of the steps:
as §4

The subject of test [27] is Trichoderma hamatum. Nature of the test: Growth promotion of Trichoderma hamatum assessed as radial growth at 0.5% after 48 hrs by poison food technique of Flack relative to control.
In test [28] the test system is Trichoderma koningii. The experiment in a line: Growth promotion of Trichoderma koningii assessed as radial growth at 1% after 24 hrs by poison food technique of Flack relative to control.
For test [29], the system named is Trichoderma koningii. The experiment in a line: Antifungal activity against Trichoderma koningii assessed as radial growth at 7% after 48 hrs by poison food technique of Flack. The essentials:
as §1

In test [30] the test system is Aspergillus niger. The experiment in a line: Growth promotion of Aspergillus niger assessed as radial growth at 1% after 24 hrs by poison food technique of Flack relative to control. The essentials: as §3
The subject of test [31] is Trichoderma hamatum. The experiment in a line: Growth promotion of Trichoderma hamatum assessed as radial growth at 0.5% after 24 hrs by poison food technique of Flack relative to control. The essentials:
as §3

Test [32] has as its system Trichoderma koningii. The experiment in a line: Antifungal activity against Trichoderma koningii assessed as radial growth at 3% after 24 hrs by poison food technique of Flack. An outline of the steps:
as §1

Test [33] deals with Trichoderma hamatum. Nature of the test: Antifungal activity against Trichoderma hamatum assessed as radial growth at 7% after 72 hrs by poison food technique of Flack. The essentials: as §1
The test system of test [34] is Trichoderma koningii. Nature of the test: Antifungal activity against Trichoderma koningii assessed as radial growth at 5% after 48 hrs by poison food technique of Flack. An outline of the steps:
as §1

The test system of test [35] is Trichoderma hamatum. Nature of the test: Growth promotion of Trichoderma hamatum assessed as radial growth at 1% after 24 hrs by poison food technique of Flack relative to control.
The subject of test [36] is Trichoderma hamatum. Nature of the test: Growth promotion of Trichoderma hamatum assessed as radial growth at 1% after 48 hrs by poison food technique of Flack relative to control.
Test [37] deals with Aspergillus niger. Nature of the test: Antifungal activity against Aspergillus niger assessed as radial growth at 3% after 24 hrs by poison food technique of Flack. The essentials: as §4

The structures appear in SMILES notation. In brackets after ≈: the same amount, converted by molar mass. Activity calls are given as the source filed them. The calls are words filed in the database; no cut-off is given here.

Data on six molecules can be found in ChEMBL document CHEMBL1152173, “Synthesis and in vitro evaluation of the antifungal activities of dihydropyrimidinones” (2008).

Consider `CCOC(=O)C1=C(C)NC(=S)NC1c1ccccc1O` (stereo not drawn), for which the outcome in test [1], in [5], in test [9], in test [17] and in [18] was Active. Moreover, the “inhibition (INH)” value in test [2] was 100%; in test [6], 36.14%; in test [8], 0%; in [16] it was 12.35%. The Activity in test [3] stood at 19.71%; in test [4] it was 94.34%; in test [7], 53.12%; in [10], 104.34%; in [11], 93.61%; in test [12], 129.68%. The Activity in [13] turned out to be 0.42%; in test [14], 90.09%; in test [15] it was 1.25%; in [19], 113.53%. In test [20], this molecule had an MIC of 0.025 µg/mL (≈ 0.0855 µM).

Consider `CCOC(=O)C1=C(C)NC(=S)NC1c1ccc(N(C)C)cc1` (stereo not drawn), for which the result in test [1], in [21], in test [5], in [22], in test [23] and in [24] was Active. Besides, the result in test [9], in test [26] and in test [17] was Active. The “inhibition (INH)” value in test [2] was 100%; in test [6], 100%; in test [8], 0%; in test [16] it was 3.84%. For the same molecule, the Activity in test [3] came out at 15.38%; in test [4], 86.6%; in test [7], 18.75%; in test [10], 92.07%; in [11] it was 100%; in test [12], 103.2%. The Activity in [25] came out at 1.35%; in test [14], 60%; in test [15], 2.7%; in test [19] it was 18.21%. Further, in test [20], the minimum inhibitory concentration (MIC) came out at 0.025 µg/mL (≈ 0.0783 µM).

Consider `CCOC(=O)C1=C(C)NC(=O)NC1c1ccccc1O` (stereo not drawn), for which the Activity in [27] is recorded as 19.53%; in [28], 5.79%; in [3], 6.49%; in test [30], 7.4%; in test [7], 11.97%; in test [13] it was 4.07%. For the same molecule, the Activity in [14] stood at 3.2%; in [15], 6.37%; in [31] it was 5.68%. Moreover, the outcome in test [21], in test [29], in test [24], in test [9] and in test [17] was Active. The “inhibition (INH)” value in test [2] came to 89.47%; in [6], 92.85%; in test [8], 0%; in [16] it was 0%. In addition, the MIC in [20] was found to be 0.025 µg/mL (≈ 0.0905 µM).

Take `CCOC(=O)C1=C(C)NC(=S)NC1c1ccccc1` (stereo not drawn): the outcome in [21], in [22], in test [24] and in test [17] was Active. In addition, the “inhibition (INH)” value in test [2] turned out to be 89.18%; in [6], 100%; in test [8], 0%; in test [16], 0%. The Activity is reported as 26.94% in [28]; 36.06% in test [3]; 50% in test [4]; 16.26% in test [7]; 75.75% in test [10]; 106.06% in test [11]. In addition, the Activity in test [12] turned out to be 96.9%; in test [25], 2.97%; in test [14], 133%; in [15], 2.97%; in test [19] it was 3.92%. Further, the lowest concentration to inhibit growth in test [20] (MIC) was 0.025 µg/mL (≈ 0.0905 µM).

Take `CCOC(=O)C1=C(C)NC(=O)NC1c1ccccc1` (stereo not drawn): the result in [21], in [32], in [29], in test [5], in test [33] and in [9] was Active. Further, the outcome in test [34], in test [17] and in test [18] was Active. For the same molecule, the “inhibition (INH)” value in test [2] was 100%; in [6], 76.7%; in [8], 0%; in [16], 12.09%. Also, the Activity in test [4] was found to be 13.37%; in [10], 7.76%; in test [11], 27.63%; in test [12] it was 64.39%; in test [14], 19.44%. In addition, the MIC in [20] is 0.025 µg/mL (≈ 0.096 µM).

Turning to `CCOC(=O)C1=C(C)NC(=O)NC1c1ccc(N(C)C)cc1` (stereo not drawn), the Activity in test [27] was 3.3%; in [35], 3.15%; in [36], 1.5%; in [31], 8.97%. The result in test [21], in test [22], in [23], in test [24], in test [9] and in test [37] was Active. Besides, in test [18], the outcome was Active. Besides, the “inhibition (INH)” value in test [2] is recorded as 84.2%; in test [6], 100%; in [8] it was 38.28%; in [16] it was 9.36%. Besides, the lowest concentration to inhibit growth in test [20] (MIC) was 0.025 µg/mL (≈ 0.0824 µM).

By MIC is commonly meant the least concentration at which growth counts as inhibited. A higher MIC goes with a need for much substance.
